Converted amounts (≈) assume the structure as drawn. The source made the active and inactive calls. The rule behind the calls is not given here.
Tests used:
[1] = tested on: Staphylococcus aureus; assay: Antibacterial activity against Staphylococcus aureus ATCC 700699 infected in C57BL6 mouse cornea assessed as decrease in number of viable bacteria at 0.5% administered topically at 2 hrs interval for 4 times starting on day 1 post infection measured post last dose relative to control; type: functional, Mu50
[2] = tested on: Staphylococcus aureus; assay: Antibacterial activity against Staphylococcus aureus ATCC 29213 infected in C57BL6 mouse cornea assessed as decrease in number of viable bacteria at 0.5% administered topically at 2 hrs interval for 4 times starting on day 1 post infection measured post last dose relative to control; type: functional
[3] = tested on: Staphylococcus aureus; assay: Disruption of membrane in Staphylococcus aureus isolate DM4001R assessed as increase in ATP leakage at 4 times MIC after 1 hr by ATP bioluminescent assay relative to control; type: functional
Outline: (§1)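 S. aureus DM4001 grown to exponential phase, washed three times in 20 mM PBS (pH 7), resuspended to OD600 0.2. Compound added, suspensions held 1 hour at 37 °C, then centrifuged. Supernatant mixed with luciferase/luciferin enzyme mix; extracellular ATP quantified by luminescence. Replicated.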

[4] = tested on: Staphylococcus aureus; assay: Disruption of cytoplasmic membrane in Staphylococcus aureus isolate DM4001R at 2 times MIC after 3000 secs by SYTOX green dye based fluorescence assay; type: functional
Outline: (§2)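 Clinical S. aureus isolate DM4001R incubated with SYTOX Green plus compound; membrane permeabilization read as increased fluorescence intensity. Measurements replicated.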

[5] = tested on: Lipid bilayer; assay: Induction of membrane damage in DOPC/cholesterol large unilamellar vesicles assessed as calcein leakage at compound to lipid ratio of 1:16 after 1 hr by fluorescence assay relative to control
Outline: (§3)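 100 nm calcein-loaded LUVs made by film hydration; lipid content set by total phosphorus assay. DOPC/cholesterol (3:1, w/w) mimics mammalian and DOPE/DOPG (3:1, w/w) bacterial membranes. Compound in DMF added at lipid-to-compound ratio 16 (6.25 µM compound), final DMF limited to 0.5%. Fluorescence monitored at ex 490/em 520 nm for 1 hour; replicated.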

[6] = tested on: Lipid bilayer; assay: Induction of membrane damage in DOPE/DOPG large unilamellar vesicles assessed as calcein leakage at compound to lipid ratio of 1:16 after 1 hr by fluorescence assay relative to control; outline: as §3
[7] = Cytotoxicity against human corneal fibroblasts assessed as reduction in cell viability up to 250 uM after 4 hrs by CytoTox-ONE reagent-based LDH assay relative to control; settings: corneal fibroblast
Outline: (§4)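 Human corneal fibroblasts exposed to compound; cytotoxicity taken from LDH leakage, with cells treated with 1% triton X-100 as positive control. Measurements replicated.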

[8] = tested on: Staphylococcus aureus; assay: Antibacterial activity against Staphylococcus aureus ATCC 29213 at 0.5 times MIC after 17 serial passages; type: functional
Outline: (§5)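 Serial-passage resistance selection in S. aureus ATCC29213. MIC was determined by CA-MHB broth macrodilution (2-fold dilutions, ~5×10^5 CFU/mL, 35 °C). Cells grown at 0.5× MIC were recovered and used to prepare the inoculum for the next MIC assay, with MIC change read after each 24 h/35 °C round. This was repeated for 17 passages, or 30 passages for one compound. Replicated.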

[9] = tested on: Staphylococcus aureus; assay: Bactericidal activity against methicillin-resistant Staphylococcus aureus DM21455 assessed as log reduction in bacterial load at 2 times MIC after 2 hrs by time kill assay; type: functional
Outline: (§6)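 MRSA DM21455 was taken from colonies on 18-22 h TSA plates and diluted to 10^5~10^6 CFU/mL in PBS. Cells were exposed to 0.5×, 1×, 2× and 4× MIC at 35 °C, with a PBS control. Samples were taken at 10 min, 30 min, 1, 2, 4 and 8 h, 10-fold diluted in PBS and plated on MHA. Colonies were counted after 24-48 h at 35 °C. Replicated.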

[10] = tested on: Staphylococcus aureus; assay: Bactericidal activity against methicillin-resistant Staphylococcus aureus DM21455 assessed as log reduction in bacterial load at 4 times MIC after 10 mins by time kill assay; type: functional; outline: as §6
[11] = Solubility of the compound in water; type: physicochemical; settings: buffer
[12] = tested on: Enterococcus hirae; assay: Antibacterial activity against Enterococcus hirae ATCC 9790 after 24 hrs by two fold dilution assay; type: functional; settings: ATCC 9790, 24 h
Outline: (§7)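 Broth macro-dilution per CLSI in cation-adjusted Mueller-Hinton broth; compounds dissolved in DMF, diluted in PBS to 1000 µg/mL stock, then serial 2-fold dilutions in CA-MHB in tubes. Inoculum from 18-20 h TSA colonies (direct colony suspension), adjusted to about 5× 10^5 CFU/mL. MIC read after 24 h at 35 °C as lowest concentration with no visible growth; biological replicates.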

[13] = tested on: Enterococcus faecalis; assay: Antibacterial activity against Enterococcus faecalis ATCC 29212 after 24 hrs by two fold dilution assay; type: functional; settings: ATCC 29212, 24 h; outline: as §7
[14] = tested on: Enterococcus faecium; assay: Antibacterial activity against vancomycin A-resistant Enterococcus faecium VRE 1008 after 24 hrs by two fold dilution assay; type: functional; settings: VRE 1008, 24 h
Outline: (§8)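 CLSI broth macrodilution in cation-adjusted Mueller-Hinton broth. Compounds were dissolved in DMF and diluted in PBS to a 1000 µg/mL stock, then serially 2-fold diluted in CA-MHB. The inoculum came from colonies on 18-20 h TSA plates (direct colony suspension), adjusted to ~5×10^5 CFU/mL. Incubation was 24 h at 35 °C. MIC is the lowest concentration with no visible growth versus control. Biological replicates.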

[15] = tested on: Enterococcus faecium; assay: Antibacterial activity against vancomycin A-resistant Enterococcus faecium VRE 1007 after 24 hrs by two fold dilution assay; type: functional; settings: VRE 1007, 24 h; outline: as §8
[16] = tested on: Enterococcus faecium; assay: Antibacterial activity against vancomycin A-resistant Enterococcus faecium VRE 1006 after 24 hrs by two fold dilution assay; type: functional; settings: VRE 1006, 24 h; outline: as §8
[17] = tested on: Staphylococcus aureus; assay: Antibacterial activity against methicillin-resistant Staphylococcus aureus ATCC BAA-38 after 24 hrs by two fold dilution assay; type: functional; settings: ATCC BAA-38, 24 h; outline: as §8
[18] = tested on: Staphylococcus aureus; assay: Antibacterial activity against methicillin-resistant Staphylococcus aureus ATCC 700699 after 24 hrs by two fold dilution assay; type: functional; settings: Mu50, 24 h; outline: as §8
[19] = tested on: Staphylococcus aureus; assay: Antibacterial activity against methicillin-resistant Staphylococcus aureus ATCC 43300 after 24 hrs by two fold dilution assay; type: functional; settings: ATCC 43300, 24 h; outline: as §8
[20] = tested on: Staphylococcus aureus; assay: Antibacterial activity against methicillin-resistant Staphylococcus aureus DB57964 after 24 hrs by two fold dilution assay; type: functional; settings: DB57964, 24 h; outline: as §8
[21] = tested on: Staphylococcus aureus; assay: Antibacterial activity against methicillin-resistant Staphylococcus aureus DB68004 after 24 hrs by two fold dilution assay; type: functional; settings: DB68004, 24 h; outline: as §8
[22] = tested on: Staphylococcus aureus; assay: Antibacterial activity against methicillin-resistant Staphylococcus aureus DB6506 after 24 hrs by two fold dilution assay; type: functional; settings: DB6506, 24 h; outline: as §8
[23] = tested on: Staphylococcus aureus; assay: Antibacterial activity against methicillin-sensitive Staphylococcus aureus ATCC 29737 after 24 hrs by two fold dilution assay; type: functional; settings: ATCC 29737, 24 h; outline: as §8
[24] = tested on: Staphylococcus aureus; assay: Antibacterial activity against methicillin-sensitive Staphylococcus aureus ATCC 6538 after 24 hrs by two fold dilution assay; type: functional; settings: ATCC 6538, 24 h; outline: as §8
[25] = tested on: Staphylococcus aureus; assay: Antibacterial activity against methicillin-sensitive Staphylococcus aureus ATCC 29213 after 24 hrs by two fold dilution assay; type: functional; settings: ATCC 29213, 24 h; outline: as §8
[26] = tested on: Staphylococcus aureus; assay: Antibacterial activity against methicillin-sensitive Staphylococcus aureus DM4400R after 24 hrs by two fold dilution assay; type: functional; outline: as §8
[27] = tested on: Staphylococcus aureus; assay: Antibacterial activity against methicillin-sensitive Staphylococcus aureus DM4299 after 24 hrs by two fold dilution assay; type: functional; settings: DM4299, 24 h; outline: as §8
[28] = tested on: Staphylococcus aureus; assay: Antibacterial activity against methicillin-sensitive Staphylococcus aureus DM4583R after 24 hrs by two fold dilution assay; type: functional; outline: as §8
[29] = tested on: Bacillus cereus; assay: Antibacterial activity against Bacillus cereus ATCC 11778 after 24 hrs by two fold dilution assay; type: functional; settings: ATCC 11778, 24 h; outline: as §7
[30] = tested on: Staphylococcus aureus; assay: Antibacterial activity against methicillin-resistant Staphylococcus aureus DM 9808R after 24 hrs by two fold dilution assay; type: functional; outline: as §8
[31] = tested on: Staphylococcus aureus; assay: Antibacterial activity against methicillin-resistant Staphylococcus aureus DM 21455 after 24 hrs by two fold dilution assay; type: functional; settings: DM 21455, 24 h; outline: as §8
[32] = tested on: Staphylococcus aureus; assay: Antibacterial activity against Staphylococcus aureus DM 4001R after 24 hrs by two fold dilution assay; type: functional; outline: as §8
[33] = tested on: Staphylococcus aureus; assay: Disruption of membrane in Staphylococcus aureus isolate DM4001R assessed as […] in ATP leakage at 200 ug/ml after 1 hr by ATP bioluminescent assay relative to control; type: functional; design: scale not given: the % may be the effect or the level left; outline: as §1
[34] = tested on: Staphylococcus aureus; assay: Disruption of cytoplasmic membrane in Staphylococcus aureus isolate DM4001R at 100 ug/ml after 3000 secs by SYTOX green dye based fluorescence assay; type: functional; outline: as §2
[35] = Cytotoxicity against human corneal fibroblasts assessed as reduction in cell viability at 100 uM after 4 hrs by CytoTox-ONE reagent-based LDH assay; settings: corneal fibroblast; outline: as §4
[36] = tested on: Staphylococcus aureus; assay: Antibacterial activity against Staphylococcus aureus ATCC 29213 at 0.5 times MIC after 30 serial passages; type: functional; outline: as §5
[37] = tested on: Staphylococcus aureus; assay: Bactericidal activity against methicillin-resistant Staphylococcus aureus DM21455 assessed as log reduction in bacterial load at 2 times MIC after 30 mins by time kill assay; type: functional; outline: as §6

SMILES	Activity [3]	Activity [4]	Activity [5]	Activity [6]	Activity [7]	log(activity) [10]	solubility [11]	MIC [12]	MIC [13]	MIC [14]	MIC [15]	MIC [16]	MIC [17]	MIC [18]	MIC [19]	MIC [20]	MIC [29]	MIC [30]	MIC [31]	MIC [32]	also measured
COC(=O)[C@H](CCCNC(=N)N)NC(=O)COc1cc(OCC=C(C)C)cc2oc3cc(OCC=C(C)C)cc(OCC(=O)N[C@@H](CCCNC(=N)N)C(=O)OC)c3c(=O)c12	59.6%	Active	< 20%	58.7%	Non-Toxic	3	Soluble	6.25 µg/mL (≈ 7.33 µM)	3.13 µg/mL (≈ 3.67 µM)	6.25 µg/mL (≈ 7.33 µM)	6.25 µg/mL (≈ 7.33 µM)	6.25 µg/mL (≈ 7.33 µM)	3.13 µg/mL (≈ 3.67 µM)	3.13 µg/mL (≈ 3.67 µM)	1.56 µg/mL (≈ 1.83 µM)	1.56 µg/mL (≈ 1.83 µM)	3.13 µg/mL (≈ 3.67 µM)	0.78 µg/mL (≈ 0.914 µM)	1.56 µg/mL (≈ 1.83 µM)	0.78 µg/mL (≈ 0.914 µM)	Activity [1]: 92.8%; Activity [2]: 98.5%; Activity [8]: Active; log(activity) [9]: 3; MIC [21]: 3.13 µg/mL (≈ 3.67 µM); MIC [22]: 1.56 µg/mL (≈ 1.83 µM); MIC [23]: 0.78 µg/mL (≈ 0.914 µM); MIC [24]: 0.78 µg/mL (≈ 0.914 µM); MIC [25]: 3.13 µg/mL (≈ 3.67 µM); MIC [26]: 0.78 µg/mL (≈ 0.914 µM); MIC [27]: 3.13 µg/mL (≈ 3.67 µM); MIC [28]: 1.56 µg/mL (≈ 1.83 µM)
O=c1c2c(O)cc(O)cc2oc2cc(O)cc(O)c12			< 20%	11.7%													> 50 µg/mL	> 50 µg/mL	> 50 µg/mL	> 50 µg/mL	Activity [33]: 6.9%; Activity [34]: inactive
COC(=O)[C@H](CCCNC(=N)N)NC(=O)[C@H](CCCNC(=N)N)NC(=O)COc1cc(OCC=C(C)C)cc2oc3cc(OCC=C(C)C)cc(OCC(=O)N[C@@H](CCCNC(=N)N)C(=O)N[C@@H](CCCNC(=N)N)C(=O)OC)c3c(=O)c12	66.4%	Active	< 20%	63.3%	27.4%	3	Soluble	6.25 µg/mL (≈ 5.36 µM)	6.25 µg/mL (≈ 5.36 µM)	3.13 µg/mL (≈ 2.69 µM)	1.56 µg/mL (≈ 1.34 µM)	1.56 µg/mL (≈ 1.34 µM)	3.13 µg/mL (≈ 2.69 µM)	1.56 µg/mL (≈ 1.34 µM)	1.56 µg/mL (≈ 1.34 µM)	1.56 µg/mL (≈ 1.34 µM)	3.13 µg/mL (≈ 2.69 µM)	3.13 µg/mL (≈ 2.69 µM)	3.13 µg/mL (≈ 2.69 µM)	1.56 µg/mL (≈ 1.34 µM)	Activity [35]: Non-Toxic; Activity [36]: Active; log(activity) [37]: 3; MIC [21]: 1.56 µg/mL (≈ 1.34 µM); MIC [22]: 1.56 µg/mL (≈ 1.34 µM); MIC [23]: 1.56 µg/mL (≈ 1.34 µM); MIC [24]: 1.56 µg/mL (≈ 1.34 µM); MIC [25]: 3.13 µg/mL (≈ 2.69 µM); MIC [26]: 3.13 µg/mL (≈ 2.69 µM); MIC [27]: 1.56 µg/mL (≈ 1.34 µM); MIC [28]: 3.13 µg/mL (≈ 2.69 µM)

From ChEMBL document CHEMBL4052597, “Symmetrically Substituted Xanthone Amphiphiles Combat Gram-Positive Bacterial Resistance with Enhanced Membrane Selectivity” (J Med Chem, 2017)
